Measured values from ChEMBL document CHEMBL1154293, “Sesquiterpenoids and benzofuranoids from the marine-derived fungus Aspergillus ustus 094102” (J Nat Prod, 2009).
pIC50: −log10 of the molar value.

Test system: HL-60
Assay: Cytotoxicity against human HL60 cells after 72 hrs by MTT assay
Format: functional, cell-based
Conditions: HL-60, 72 h
Procedure, shortened: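 HL-60 human tumor cells were plated 24 h ahead, then given various compound concentrations continuously for 72 h. Proliferation inhibition was measured by MTT tetrazolium reduction, and IC50 was derived from the inhibition rates. Etoposide (VP-16) was the positive control.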

Point of comparison: `CC(O)Cc1ccc2c(c1CO)OC(C(C)(C)O)C2` (stereo unspecified) [USTUSORANE E], pIC50 6.89. Against it:
- CC(O)C/C=C/C=C/C=C/C(=O)OC1C=C2COC(=O)[C@]2(O)[C@@]2(C)CCCC(C)(C)[C@H]12 (stereo partly specified) [USTUSOLATE B] — lower, < 4.00
- COC(/C=C/C=C/C(=O)O[C@@H]1C=C2COC(=O)[C@]2(O)[C@@]2(C)CCCC(C)(C)[C@H]12)OC [USTUSOLATE D] — lower, < 4.00
- CC1=CC(=O)[C@H]2C(C)(C)C[C@@H](O)C[C@]2(C)[C@@]1(O)CO [USTUSOL B] — lower, < 4.00
- CC(C)(O)C1Cc2ccc(/C=C\CO)c(CO)c2O1 (stereo unspecified) — lower, < 4.00
- CC1=CC(=O)[C@H]2C(C)(C)[C@@H](O)CC[C@]2(C)[C@@]1(O)CO [USTUSOL A] — lower, < 4.00
- CC(C)=C1Oc2c(ccc(CC(C)O)c2CO)C1=O (stereo unspecified) [USTUSORANE A] — lower, < 4.00
- CC1(C)CCC[C@@]2(C)[C@H]1[C@H](OC(=O)/C=C/C=C/C=O)C=C1COC(=O)[C@@]12O [USTUSOLATE E] — 1.84 log units lower, 5.05
- CO[C@@H]1C=C(CO)[C@](O)(CO)[C@@]2(C)CCCC(C)(C)[C@H]12 [USTUSOL C] — lower, < 4.00
- CC1=Cc2ccc3c(c2CO1)OC(=C(C)C)C3=O [USTUSORANE B] — lower, < 4.00
- CO[C@H]1O[C@H](C)Cc2ccc3c(c21)OC(=C(C)C)C3=O [USTUSORANE C] — lower, < 4.00
- CO[C@H]1O[C@H](C)Cc2ccc3c(c21)OC(C(C)C)C3=O (stereo partly specified) [USTUSORANE D] — lower, < 4.00
- CC(O)C/C=C/C=C/C(=O)O[C@@H]1C=C2COC(=O)[C@]2(O)[C@@]2(C)CCCC(C)(C)[C@H]12 (stereo partly specified) [USTUSOLATE C] — lower, < 4.00

Test system: A549
Assay: Cytotoxicity against human A549 cells after 24 hrs by SRB assay
Format: functional, cell-based
Conditions: A549, 24 h

Work on `CC(C)(O)C1Cc2ccc(/C=C\CO)c(CO)c2O1` (stereo unspecified) yielded a pIC50 of less than 4.00.

Test system: A549
Assay: Cytotoxicity against human A549 cells after 72 hrs by SRB assay
Conditions: A549, 72 h

Point of comparison: `CC(O)C/C=C/C=C/C(=O)O[C@@H]1C=C2COC(=O)[C@]2(O)[C@@]2(C)CCCC(C)(C)[C@H]12` (stereo partly specified) [USTUSOLATE C], pIC50 4.98. Against it:
- CC(O)C/C=C/C=C/C=C/C(=O)OC1C=C2COC(=O)[C@]2(O)[C@@]2(C)CCCC(C)(C)[C@H]12 (stereo partly specified) [USTUSOLATE B] — lower, < 4.00
- COC(/C=C/C=C/C(=O)O[C@@H]1C=C2COC(=O)[C@]2(O)[C@@]2(C)CCCC(C)(C)[C@H]12)OC [USTUSOLATE D] — lower, < 4.00
- CC1=CC(=O)[C@H]2C(C)(C)C[C@@H](O)C[C@]2(C)[C@@]1(O)CO [USTUSOL B] — lower, < 4.00
- CC1=CC(=O)[C@H]2C(C)(C)[C@@H](O)CC[C@]2(C)[C@@]1(O)CO [USTUSOL A] — lower, < 4.00
- CC(C)=C1Oc2c(ccc(CC(C)O)c2CO)C1=O (stereo unspecified) [USTUSORANE A] — lower, < 4.00
- CC(O)Cc1ccc2c(c1CO)OC(C(C)(C)O)C2 (stereo unspecified) [USTUSORANE E] — lower, < 4.00
- CC1(C)CCC[C@@]2(C)[C@H]1[C@H](OC(=O)/C=C/C=C/C=O)C=C1COC(=O)[C@@]12O [USTUSOLATE E] — lower, < 4.00
- CO[C@@H]1C=C(CO)[C@](O)(CO)[C@@]2(C)CCCC(C)(C)[C@H]12 [USTUSOL C] — lower, < 4.00
- CC1=Cc2ccc3c(c2CO1)OC(=C(C)C)C3=O [USTUSORANE B] — lower, < 4.00
- CO[C@H]1O[C@H](C)Cc2ccc3c(c21)OC(=C(C)C)C3=O [USTUSORANE C] — lower, < 4.00
- CO[C@H]1O[C@H](C)Cc2ccc3c(c21)OC(C(C)C)C3=O (stereo partly specified) [USTUSORANE D] — lower, < 4.00
